# Data taken from ChEMBL document CHEMBL3085664, “Structure-activity relationship of imidazopyridinium analogues as antagonists of neuropeptide s receptor” (J Med Chem, 2013).
# Active and inactive are the calls of the source. The calls are words filed in the database; no cut-off is given here.
# Experiments:
# Brain [1] = experiment: Drug level in mouse brain at 10 mg/kg, ip after 0.5 hrs; format: ADME, organism-based; set-up: dose 10 mg/kg, route intraperitoneal; settings: in vivo
# In short: (§1)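 Mouse pharmacokinetics after a single 10 mpk intraperitoneal dose. Plasma and brain were sampled at 0, 0.083, 0.25, 0.5, 1, 2, 4, 8, 12 and 24 h. Concentrations are reported as the mean of N=3 at each time point, in ng/mL or nM for plasma and ng/g or nmol/g for brain.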
# [2] = Plasma concentration in mouse at 10 mg/kg, ip after 4 hrs; format: ADME, organism-based; set-up: dose 10 mg/kg, route intraperitoneal; in short: as §1
# [3] = Cmax in mouse brain at 10 mg/kg, ip; format: ADME, organism-based; set-up: dose 10 mg/kg, route intraperitoneal; in short: as §1
# Plasma [4] = experiment: Cmax in mouse plasma at 10 mg/kg, ip; format: ADME, organism-based; set-up: dose 10 mg/kg, route intraperitoneal; settings: in vivo; in short: as §1
# [5] = Plasma concentration in mouse at 10 mg/kg, ip after 8 hrs; format: ADME, organism-based; set-up: dose 10 mg/kg, route intraperitoneal; in short: as §1
# [6] = Metabolic stability in mouse liver microsomes assessed as compound remaining after 15 mins in presence NADPH; format: ADME, Microsome; settings: read-out: Stability
# In short: (§2)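 Compound was incubated with mouse liver microsomes, and percent parent remaining was determined at 15, 30 and 60 min. Values are means from a single experiment run in duplicate.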
# [7] = Plasma concentration in mouse at 10 mg/kg, ip after 0.083 hrs; format: ADME, organism-based; set-up: dose 10 mg/kg, route intraperitoneal; in short: as §1
# [8] = Metabolic stability in mouse liver microsomes assessed as compound remaining after 30 mins in presence NADPH; format: ADME, Microsome; settings: read-out: Stability; in short: as §2
# [9] = Plasma concentration in mouse at 10 mg/kg, ip after 12 hrs; format: ADME, organism-based; set-up: dose 10 mg/kg, route intraperitoneal; in short: as §1
# Neuropeptide S receptor [10] = target: T1, Neuropeptide S receptor (Homo sapiens, UniProt Q6W5P4); experiment: Antagonist activity at neuropeptide S receptor (unknown origin) expressed in CHO cells assessed as inhibition of NPS-induced ERK activation after 20 mins by HTRF assay; format: cell-based
# T1 sequence (Q6W5P4 whole entry): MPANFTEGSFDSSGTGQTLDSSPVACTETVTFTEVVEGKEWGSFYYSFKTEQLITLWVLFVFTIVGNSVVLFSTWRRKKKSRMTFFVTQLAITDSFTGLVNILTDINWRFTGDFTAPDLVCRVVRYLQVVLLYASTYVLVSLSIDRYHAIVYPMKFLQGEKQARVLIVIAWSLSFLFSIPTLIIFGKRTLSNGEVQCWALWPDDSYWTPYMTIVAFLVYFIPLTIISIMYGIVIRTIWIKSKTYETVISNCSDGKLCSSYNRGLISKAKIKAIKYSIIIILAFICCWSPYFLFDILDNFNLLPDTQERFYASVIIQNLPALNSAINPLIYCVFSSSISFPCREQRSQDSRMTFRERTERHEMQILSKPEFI
# Mu-type opioid receptor [11] = target: T2, Mu-type opioid receptor (Homo sapiens, UniProt P35372); experiment: Displacement of radiolabeled DAMGO from human recombinant mu opioid receptor expressed in OPRM1 cells; format: cell-based
# T2 sequence (P35372 whole entry): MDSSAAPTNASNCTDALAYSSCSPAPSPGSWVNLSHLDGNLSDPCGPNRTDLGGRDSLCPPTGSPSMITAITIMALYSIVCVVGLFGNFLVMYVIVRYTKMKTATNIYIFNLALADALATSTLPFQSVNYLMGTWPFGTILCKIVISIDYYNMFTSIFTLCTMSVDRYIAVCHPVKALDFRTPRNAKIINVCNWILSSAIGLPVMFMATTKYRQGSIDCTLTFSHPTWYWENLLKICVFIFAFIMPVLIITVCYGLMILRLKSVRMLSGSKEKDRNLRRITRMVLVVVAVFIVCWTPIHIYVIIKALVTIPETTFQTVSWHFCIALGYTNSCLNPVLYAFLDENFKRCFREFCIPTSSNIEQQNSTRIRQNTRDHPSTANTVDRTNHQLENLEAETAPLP
# [12] = Plasma concentration in mouse at 10 mg/kg, ip after 24 hrs; format: ADME, organism-based; set-up: dose 10 mg/kg, route intraperitoneal; in short: as §1
# Brain [13] = experiment: Tmax in mouse brain at 10 mg/kg, ip; format: ADME, organism-based; set-up: dose 10 mg/kg, route intraperitoneal; settings: in vivo; in short: as §1
# Brain [14] = experiment: Drug level in mouse brain at 10 mg/kg, ip after 0.083 hrs; format: ADME, organism-based; set-up: dose 10 mg/kg, route intraperitoneal; settings: in vivo; in short: as §1
# [15] = Metabolic stability in mouse liver microsomes assessed as compound remaining after 60 mins in absence NADPH; format: ADME, Microsome; settings: read-out: Stability; in short: as §2
# Brain [16] = experiment: Drug level in mouse brain at 10 mg/kg, ip after 0.25 hrs; format: ADME, organism-based; set-up: dose 10 mg/kg, route intraperitoneal; settings: in vivo; in short: as §1
# Plasma [17] = experiment: Half life in mouse plasma at 10 mg/kg, ip; format: ADME, organism-based; set-up: dose 10 mg/kg, route intraperitoneal; settings: in vivo; in short: as §1
# Neuropeptide S receptor [18] = target: T1, Neuropeptide S receptor; experiment: Antagonist activity at neuropeptide S receptor (unknown origin) expressed in CHO cells assessed as cAMP level after 30 mins by […] assay; format: functional, cell-based; settings: read-out: IC50
# In short: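 CHO cells stably expressing NPSR, 1800 cells/well in 1536-well format, seeded overnight at 37°C in medium without Geneticin. Stimulation buffer (PBS, 0.1% BSA, 0.05% Tween-20, 500µM Ro 20-1724, EC80 NPS) was added for 30 min at 37°C. cAMP was read by HTRF (d2-cAMP/cryptate anti-cAMP in lysis buffer, 30 min). IC50 is the mean with SD of two independent experiments, each run in duplicate.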
# Rattus norvegicus [19] = experiment: Toxicity in Wistar rat administered daily; format: organism-based; settings: in vivo
# Plasma [20] = experiment: Tmax in mouse plasma at 10 mg/kg, ip; format: ADME, organism-based; set-up: dose 10 mg/kg, route intraperitoneal; settings: in vivo; in short: as §1
# [21] = Ratio of AUC in brain to AUC in plasma in mouse at 10 mg/kg, ip; format: ADME, organism-based; set-up: dose 10 mg/kg, route intraperitoneal; settings: brain and plasma, read-out: Ratio AUC; in short: as §1
# Brain [22] = experiment: AUClast in mouse brain at 10 mg/kg, ip; format: ADME, organism-based; set-up: time 0 - last, dose 10 mg/kg, route intraperitoneal; settings: in vivo; in short: as §1
# Brain [23] = experiment: Drug level in mouse brain at 10 mg/kg, ip after 24 hrs; format: ADME, organism-based; set-up: dose 10 mg/kg, route intraperitoneal; settings: in vivo; in short: as §1
# [24] = Metabolic stability in mouse liver microsomes assessed as compound remaining after 15 mins in absence NADPH; format: ADME, Microsome; settings: read-out: Stability; in short: as §2
# [25] = Plasma concentration in mouse at 10 mg/kg, ip after 0.5 hrs; format: ADME, organism-based; set-up: dose 10 mg/kg, route intraperitoneal; in short: as §1
# Brain [26] = experiment: Drug level in mouse brain at 10 mg/kg, ip after 4 hrs; format: ADME, organism-based; set-up: dose 10 mg/kg, route intraperitoneal; settings: in vivo; in short: as §1
# Plasma [27] = experiment: AUC (infinity) in mouse plasma at 10 mg/kg, ip; format: ADME, organism-based; set-up: time infinity, dose 10 mg/kg, route intraperitoneal; settings: in vivo; in short: as §1
# Rattus norvegicus [28] = experiment: Inhibition of alcohol-induced ERK-phosphorylation in rat in central amygdala at 1 mg/kg, ip; format: functional, organism-based; set-up: dose 1 mg/kg
# [29] = Plasma concentration in mouse at 10 mg/kg, ip after 0.25 hrs; format: ADME, organism-based; set-up: dose 10 mg/kg, route intraperitoneal; in short: as §1
# Rattus norvegicus [30] = experiment: Anorectic activity in Wistar rat assessed as […] of NPS-induced reduction of food intake at 20 ug, icv after 15 to 60 mins; format: functional, organism-based
# [31] = Metabolic stability in mouse liver microsomes assessed as compound remaining after 60 mins in presence NADPH; format: ADME, Microsome; settings: read-out: Stability; in short: as §2
# Brain [32] = experiment: Drug level in mouse brain at 10 mg/kg, ip after 8 hrs; format: ADME, organism-based; set-up: dose 10 mg/kg, route intraperitoneal; settings: in vivo; in short: as §1
# Neuropeptide S receptor [33] = target: T1, Neuropeptide S receptor; experiment: Displacement of [125I]Tyr10-NPS from human neuropeptide S receptor expressed in CHO cells after 1.5 hrs by liquid scintillation counting; format: cell-based
# In short: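 Whole CHO cells stably expressing human NPSR at 90–95% confluency in 24-well plates. Cells were incubated with 0.15 nM [125I]Y10-NPS plus increasing compound or unlabeled NPS in DMEM/0.1% BSA, 20°C, 1.5 hr. Nonspecific binding was defined with 1 µM unlabeled human NPS. Cells were washed, lysed in 1 N NaOH and counted by liquid scintillation. IC50 from one experiment in duplicate.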
# Brain [34] = experiment: Drug level in mouse brain at 10 mg/kg, ip after 1 hrs; format: ADME, organism-based; set-up: dose 10 mg/kg, route intraperitoneal; settings: in vivo; in short: as §1
# Brain [35] = experiment: Drug level in mouse brain at 10 mg/kg, ip after 12 hrs; format: ADME, organism-based; set-up: dose 10 mg/kg, route intraperitoneal; settings: in vivo; in short: as §1
# Mu-type opioid receptor [36] = target: T2, Mu-type opioid receptor; experiment: Displacement of radiolabeled DAMGO from human recombinant mu opioid receptor expressed in […] at 10 uM; format: cell-based
# [37] = Metabolic stability in mouse liver microsomes assessed as compound remaining after 30 mins in absence NADPH; format: ADME, Microsome; settings: read-out: Stability; in short: as §2
# Brain [38] = experiment: Drug level in mouse brain at 10 mg/kg, ip after 2 hrs; format: ADME, organism-based; set-up: dose 10 mg/kg, route intraperitoneal; settings: in vivo; in short: as §1
# Plasma [39] = experiment: AUClast in mouse plasma at 10 mg/kg, ip; format: ADME, organism-based; set-up: dose 10 mg/kg, route intraperitoneal, time 0 - last; settings: in vivo; in short: as §1
# Neuropeptide S receptor [40] = target: T1, Neuropeptide S receptor; experiment: Antagonist activity at neuropeptide S receptor (unknown origin) expressed in CHO cells assessed as inhibition of NPS-induced calcium mobilization after 10 mins by fluorescence assay; format: functional, cell-based; settings: read-out: IC50
# In short: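 CHO-NPSR cells, 2000/well in 1536-well plates, incubated overnight, then loaded with no-wash calcium dye for 1 h at 37°C. Compound in DMSO was added for 10 min. Baseline fluorescence was recorded 6 s at 1 Hz, then EC80 NPS in stimulation buffer was added and recording continued 4 min at 1 Hz on a kinetic reader. IC50 is the mean with SD of two independent experiments in duplicate.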
# [41] = Plasma concentration in mouse at 10 mg/kg, ip after 1 hrs; format: ADME, organism-based; set-up: dose 10 mg/kg, route intraperitoneal; in short: as §1
# [42] = Plasma concentration in mouse at 10 mg/kg, ip after 2 hrs; format: ADME, organism-based; set-up: dose 10 mg/kg, route intraperitoneal; in short: as §1
compound,measurement,setting,value
Cc1c(P(=S)(c2ccccc2)c2ccccc2)n2ccccc2[n+]1C/C=C/c1ccccc1.[Br-],Drug uptake,Brain [1],53 nmol/g
same,concentration at 4 h,[2],245 nM
same,Cmax,[3],43 ng/mL
same,Cmax,Plasma [4],700 ng/mL
same,concentration at 8 h,[5],214 nM
same,remaining at 0.25 h,[6],72%
same,concentration at 0.083 h,[7],1500 nM
same,remaining at 0.5 h,[8],46%
same,concentration at 12 h,[9],126 nM
same,IC50,Neuropeptide S receptor [10],1.3 nM
same,IC50,Mu-type opioid receptor [11],580 nM
same,concentration at 24 h,[12],54 nM
same,Tmax,Brain [13],12 h
same,Drug uptake,Brain [14],30 nmol/g
same,remaining at 1 h,[15],102%
same,Drug uptake,Brain [16],52 nmol/g
same,t1/2,Plasma [17],8.8 h
same,IC50,Neuropeptide S receptor [18],45 nM
same,Activity,Rattus norvegicus [19],Non-toxic
same,Tmax,Plasma [20],4.98 min
same,Kp,[21],33
same,AUClast,Brain [22],746 ng·h/mL
same,Drug uptake,Brain [23],52 nmol/g
same,remaining at 0.25 h,[24],102%
same,concentration at 0.5 h,[25],1150 nM
same,Drug uptake,Brain [26],53 nmol/g
same,AUC,Plasma [27],2560 ng·h/mL
same,inhibition,Rattus norvegicus [28],Active
same,concentration at 0.25 h,[29],1320 nM
same,Activity,Rattus norvegicus [30],Active
same,remaining at 1 h,[31],26%
same,Drug uptake,Brain [32],60 nmol/g
same,IC50,Neuropeptide S receptor [33],3.5 nM
same,Drug uptake,Brain [34],44 nmol/g
same,Drug uptake,Brain [35],93 nmol/g
same,inhibition,Mu-type opioid receptor [36],> 90%
same,remaining at 0.5 h,[37],102%
same,Drug uptake,Brain [38],57 nmol/g
same,AUClast,Plasma [39],2240 ng·h/mL
same,IC50,Neuropeptide S receptor [40],0.96 nM
same,concentration at 1 h,[41],556 nM
same,concentration at 2 h,[42],386 nM
